Results as given in ChEMBL document CHEMBL3779865, “Discovery of Benzo[cd]indol-2(1H)-ones as Potent and Specific BET Bromodomain Inhibitors: Structure-Based Virtual Screening, Optimization, and Biological Evaluation” (J Med Chem, 2016).

Assays:
[1] = molecular target: Bromodomain-containing protein 3 (Homo sapiens) (UniProt Q15059); test: Binding affinity to human His6-tagged BRD3 bromodomain 1 (P24 to E144 residues) expressed in Escherichia coli BL21(DE3) cells at 200 uM incubated for 30 mins by SYPRO orange staining based fluorescence thermal shift assay
Method in brief: (§1)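 His6-tagged bromodomain constructs expressed in E. coli BL21(DE3) (grown at 25 °C to OD600 ~1.0, induced with 0.1 mM IPTG at 16 °C for 16 h). Purified by Ni affinity then gel filtration. Final 10 μM protein and 200 μM compound in 10 mM HEPES pH 7.5, 150 mM NaCl, DMSO ≤1%. SYPRO Orange 1:1000, 30 min on ice. Melt 30–75 °C at 0.3 °C/min. Triplicates. Tm from Boltzmann fit; ΔTm = Tm with minus without compound.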

[2] = test system: HT-29; test: Antiproliferative activity against human HT-29 cells after 72 hrs by CCK8 assay; format: functional, cell-based
[3] = molecular target: CREB-binding protein (Homo sapiens) (UniProt Q92793); test: Binding affinity to human His6-tagged CREBBP (R1081 to G1197 residues) expressed in Escherichia coli BL21(DE3) cells at 200 uM incubated for 30 mins by SYPRO orange staining based fluorescence thermal shift assay; method in brief: as §1
[4] = molecular target: Bromodomain adjacent to zinc finger domain protein 2B (Homo sapiens) (UniProt Q9UIF8); test: Binding affinity to human His6-tagged BAZ2B (S1858 to S1972 residues) expressed in Escherichia coli BL21(DE3) cells at 200 uM incubated for 30 mins by SYPRO orange staining based fluorescence thermal shift assay; method in brief: as §1
[5] = molecular target: T1, Bromodomain-containing protein 4 (Homo sapiens, UniProt O60885); test: Inhibition of human His6-tagged BRD4 bromodomain 1 (N44 to E168 residues) expressed in Escherichia coli BL21(DE3) cells using biotin-H4KAc4 as substrate incubated for 2 hrs by alphascreen assay
[6] = molecular target: T1, Bromodomain-containing protein 4; test: Binding affinity to human His6-tagged BRD4 bromodomain 1 (N44 to E168 residues) expressed in Escherichia coli BL21(DE3) cells by isothermal titration calorimetry
[7] = test system: MV4-11; test: Antiproliferative activity against human MV4-11 cells after 72 hrs by CCK8 assay; format: functional, cell-based
[8] = molecular target: T2, Bromodomain-containing protein 9 (Homo sapiens) (UniProt Q9H8M2); test: Binding affinity to human His6-tagged BRD9 (L14 to Q134 residues) expressed in Escherichia coli BL21(DE3) cells at 200 uM incubated for 30 mins by SYPRO orange staining based fluorescence thermal shift assay; method in brief: as §1
T2 sequence (whole entry): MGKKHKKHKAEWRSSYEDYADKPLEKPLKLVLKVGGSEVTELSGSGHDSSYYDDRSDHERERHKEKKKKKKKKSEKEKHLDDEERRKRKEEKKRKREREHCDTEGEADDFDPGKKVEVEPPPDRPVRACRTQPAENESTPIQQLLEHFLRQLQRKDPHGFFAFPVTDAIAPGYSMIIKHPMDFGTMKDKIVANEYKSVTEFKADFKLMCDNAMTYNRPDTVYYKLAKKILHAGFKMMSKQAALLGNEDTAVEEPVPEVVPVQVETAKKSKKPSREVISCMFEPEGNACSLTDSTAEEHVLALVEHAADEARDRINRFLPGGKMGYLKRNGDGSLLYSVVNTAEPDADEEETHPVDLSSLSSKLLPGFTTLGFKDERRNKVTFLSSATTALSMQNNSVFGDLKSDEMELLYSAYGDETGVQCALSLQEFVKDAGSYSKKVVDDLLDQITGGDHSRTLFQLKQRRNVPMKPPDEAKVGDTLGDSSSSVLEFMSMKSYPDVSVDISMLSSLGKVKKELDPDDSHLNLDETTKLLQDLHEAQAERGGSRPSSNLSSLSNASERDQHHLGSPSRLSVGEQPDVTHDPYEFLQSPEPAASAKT

[9] = molecular target: Bromodomain-containing protein 2 (Homo sapiens) (UniProt P25440); test: Binding affinity to human His6-tagged BRD2 bromodomain 1 (K77 to N194 residues) expressed in Escherichia coli BL21(DE3) cells at 200 uM incubated for 30 mins by SYPRO orange staining based fluorescence thermal shift assay; method in brief: as §1
[10] = Antiproliferative activity against human HL60 cells after 72 hrs by CCK8 assay; format: functional, cell-based, HL-60
[11] = molecular target: Histone acetyltransferase KAT2B (Homo sapiens) (UniProt Q92831); test: Binding affinity to human His6-tagged PCAF (G715 to D831 residues) expressed in Escherichia coli BL21(DE3) cells at 200 uM incubated for 30 mins by SYPRO orange staining based fluorescence thermal shift assay; method in brief: as §1
[12] = molecular target: Histone acetyltransferase p300 (Homo sapiens) (UniProt Q09472); test: Binding affinity to human His6-tagged EP300 (A1040 to G1161 residues) expressed in Escherichia coli BL21(DE3) cells at 200 uM incubated for 30 mins by SYPRO orange staining based fluorescence thermal shift assay; method in brief: as §1
[13] = molecular target: Transcription initiation factor TFIID subunit 1 (Homo sapiens) (UniProt P21675); test: Binding affinity to human His6-tagged TAF1 bromodomain 1 (R1377 to D1503 residues) expressed in Escherichia coli BL21(DE3) cells at 200 uM incubated for 30 mins by SYPRO orange staining based fluorescence thermal shift assay; method in brief: as §1
[14] = molecular target: T1, Bromodomain-containing protein 4
[15] = molecular target: Bromodomain testis-specific protein (Homo sapiens) (UniProt Q58F21); test: Binding affinity to human His6-tagged BRDT bromodomain 1 (N21 to E137 residues) expressed in Escherichia coli BL21(DE3) cells at 200 uM incubated for 30 mins by SYPRO orange staining based fluorescence thermal shift assay; method in brief: as §1
[16] = molecular target: Histone-lysine N-methyltransferase ASH1L (Homo sapiens) (UniProt Q9NR48); test: Binding affinity to human His6-tagged ASH1L (E2433 to E2564 residues) expressed in Escherichia coli BL21(DE3) cells at 200 uM incubated for 30 mins by SYPRO orange staining based fluorescence thermal shift assay; method in brief: as §1
[17] = molecular target: T3, Bromodomain-containing protein 1 (Homo sapiens) (UniProt O95696); test: Binding affinity to human His6-tagged BRD1 (E556 to A688 residues) expressed in Escherichia coli BL21(DE3) cells at 200 uM incubated for 30 mins by SYPRO orange staining based fluorescence thermal shift assay; method in brief: as §1
T3 sequence (whole entry): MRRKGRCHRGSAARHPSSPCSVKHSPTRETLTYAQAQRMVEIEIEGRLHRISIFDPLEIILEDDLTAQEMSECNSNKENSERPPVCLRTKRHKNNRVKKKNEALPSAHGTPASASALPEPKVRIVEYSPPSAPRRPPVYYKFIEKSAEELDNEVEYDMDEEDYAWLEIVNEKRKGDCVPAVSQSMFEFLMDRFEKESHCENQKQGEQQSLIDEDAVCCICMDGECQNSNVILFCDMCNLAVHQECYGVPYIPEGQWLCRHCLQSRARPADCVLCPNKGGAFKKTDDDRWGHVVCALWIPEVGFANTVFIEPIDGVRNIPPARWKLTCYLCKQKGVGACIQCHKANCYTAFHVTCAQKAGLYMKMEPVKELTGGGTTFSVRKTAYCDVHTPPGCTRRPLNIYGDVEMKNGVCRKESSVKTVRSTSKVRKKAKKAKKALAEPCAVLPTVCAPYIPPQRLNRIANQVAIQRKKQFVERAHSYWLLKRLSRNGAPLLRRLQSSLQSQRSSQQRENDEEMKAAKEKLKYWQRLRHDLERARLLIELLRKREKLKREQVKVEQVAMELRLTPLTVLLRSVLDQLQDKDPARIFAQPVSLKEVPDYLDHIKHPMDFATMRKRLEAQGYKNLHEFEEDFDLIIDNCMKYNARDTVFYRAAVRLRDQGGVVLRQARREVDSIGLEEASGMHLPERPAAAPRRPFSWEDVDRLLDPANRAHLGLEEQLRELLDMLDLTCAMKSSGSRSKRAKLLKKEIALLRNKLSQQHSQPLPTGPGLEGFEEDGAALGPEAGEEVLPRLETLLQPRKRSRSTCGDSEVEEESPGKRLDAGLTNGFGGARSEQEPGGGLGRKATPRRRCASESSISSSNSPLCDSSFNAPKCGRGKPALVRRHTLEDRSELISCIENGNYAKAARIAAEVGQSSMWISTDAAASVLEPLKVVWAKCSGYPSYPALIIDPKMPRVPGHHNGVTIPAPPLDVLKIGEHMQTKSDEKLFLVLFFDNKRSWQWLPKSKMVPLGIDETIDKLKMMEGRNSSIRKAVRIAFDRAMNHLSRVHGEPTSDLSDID

[18] = Apparent permeability from apical to basolateral side in human Caco2 cells assessed as drug recovery at 10 uM incubated for 1 hr by HPLC-MS/MS analysis; format: ADME, cell-based; conditions: Caco-2, read-out: Drug recovery
[19] = Apparent permeability from apical to basolateral side in human Caco2 cells at 10 uM incubated for 1 hr by HPLC-MS/MS analysis; format: ADME, cell-based; conditions: Caco-2
[20] = Apparent permeability from basolateral to apical side in human Caco2 cells at 10 uM incubated for 1 hr by HPLC-MS/MS analysis; format: ADME, cell-based; conditions: Caco-2
[21] = Apparent permeability from basolateral to apical side in human Caco2 cells assessed as drug recovery at 10 uM incubated for 1 hr by HPLC-MS/MS analysis; format: ADME, cell-based; conditions: Caco-2, read-out: Drug recovery
[22] = test system: MV4-11; test: Growth inhibition of human MV4-11 cells at 10 uM after 72 hrs by CCK8 assay; format: functional; conditions: MV4-11, 72 h, read-out: GI
[23] = Homo sapiens, HT-29, 72 h, read-out: IC50
[24] = Homo sapiens, MV4-11, 72 h, read-out: IC50
[25] = Homo sapiens, HL-60, 72 h, read-out: IC50

Bromodomain adjacent to zinc finger domain protein 2B (Homo sapiens), sequence (Q9UIF8 whole entry, the tested form may be a part): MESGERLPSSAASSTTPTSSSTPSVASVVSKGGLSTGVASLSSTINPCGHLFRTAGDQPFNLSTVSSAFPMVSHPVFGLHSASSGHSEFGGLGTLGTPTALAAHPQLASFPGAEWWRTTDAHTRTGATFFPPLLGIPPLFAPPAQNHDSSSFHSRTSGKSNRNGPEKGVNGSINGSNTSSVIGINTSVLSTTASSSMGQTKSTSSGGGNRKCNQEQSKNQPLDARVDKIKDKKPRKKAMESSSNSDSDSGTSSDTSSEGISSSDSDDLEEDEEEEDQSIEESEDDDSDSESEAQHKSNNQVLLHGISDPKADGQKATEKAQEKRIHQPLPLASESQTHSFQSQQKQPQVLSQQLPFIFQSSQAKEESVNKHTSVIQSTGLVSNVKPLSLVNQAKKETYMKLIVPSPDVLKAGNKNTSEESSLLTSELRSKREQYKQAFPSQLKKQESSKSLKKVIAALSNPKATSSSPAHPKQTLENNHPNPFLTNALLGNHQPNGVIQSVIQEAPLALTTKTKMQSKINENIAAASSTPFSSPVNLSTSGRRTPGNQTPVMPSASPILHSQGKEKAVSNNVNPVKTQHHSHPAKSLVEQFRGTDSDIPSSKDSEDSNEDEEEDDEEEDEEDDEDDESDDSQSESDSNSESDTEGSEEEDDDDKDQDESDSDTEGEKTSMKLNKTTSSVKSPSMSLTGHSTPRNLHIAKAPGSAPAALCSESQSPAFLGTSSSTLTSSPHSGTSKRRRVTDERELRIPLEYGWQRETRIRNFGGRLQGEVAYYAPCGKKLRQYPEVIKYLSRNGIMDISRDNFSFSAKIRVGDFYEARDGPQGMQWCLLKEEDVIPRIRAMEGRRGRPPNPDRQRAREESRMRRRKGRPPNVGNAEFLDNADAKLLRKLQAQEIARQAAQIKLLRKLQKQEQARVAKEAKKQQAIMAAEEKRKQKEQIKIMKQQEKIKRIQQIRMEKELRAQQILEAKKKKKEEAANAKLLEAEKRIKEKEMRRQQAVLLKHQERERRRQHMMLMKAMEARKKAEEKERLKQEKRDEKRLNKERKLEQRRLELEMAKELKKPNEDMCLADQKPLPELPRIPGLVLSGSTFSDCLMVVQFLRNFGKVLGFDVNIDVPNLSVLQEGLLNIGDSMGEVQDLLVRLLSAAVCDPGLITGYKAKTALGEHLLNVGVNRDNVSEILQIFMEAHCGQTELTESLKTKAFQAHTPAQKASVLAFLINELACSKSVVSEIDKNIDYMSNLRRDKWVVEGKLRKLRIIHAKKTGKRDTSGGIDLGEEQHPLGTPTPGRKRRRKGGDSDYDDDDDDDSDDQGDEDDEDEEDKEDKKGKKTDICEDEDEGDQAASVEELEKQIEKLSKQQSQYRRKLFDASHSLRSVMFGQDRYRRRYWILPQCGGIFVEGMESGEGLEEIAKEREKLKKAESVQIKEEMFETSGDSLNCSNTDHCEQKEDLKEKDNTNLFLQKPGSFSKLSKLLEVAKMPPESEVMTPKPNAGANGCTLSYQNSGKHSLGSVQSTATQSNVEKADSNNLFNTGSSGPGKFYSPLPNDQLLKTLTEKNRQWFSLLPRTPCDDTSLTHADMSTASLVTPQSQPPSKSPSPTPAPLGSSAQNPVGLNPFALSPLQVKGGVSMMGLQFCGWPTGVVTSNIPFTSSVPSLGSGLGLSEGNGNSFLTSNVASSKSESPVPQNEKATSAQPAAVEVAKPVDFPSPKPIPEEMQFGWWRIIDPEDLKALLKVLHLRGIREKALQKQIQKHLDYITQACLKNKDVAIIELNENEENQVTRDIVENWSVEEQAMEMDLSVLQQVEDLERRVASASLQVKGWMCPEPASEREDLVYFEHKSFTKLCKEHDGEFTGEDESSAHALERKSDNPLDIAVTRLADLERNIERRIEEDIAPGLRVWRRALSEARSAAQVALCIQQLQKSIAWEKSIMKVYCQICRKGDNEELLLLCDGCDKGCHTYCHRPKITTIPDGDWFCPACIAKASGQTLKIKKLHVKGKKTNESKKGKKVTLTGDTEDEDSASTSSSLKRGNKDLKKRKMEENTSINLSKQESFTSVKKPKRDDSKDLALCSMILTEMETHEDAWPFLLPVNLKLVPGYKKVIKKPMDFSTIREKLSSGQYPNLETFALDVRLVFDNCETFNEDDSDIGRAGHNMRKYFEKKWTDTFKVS
Histone acetyltransferase p300 (Homo sapiens), sequence (Q09472 whole entry, the tested form may be a part): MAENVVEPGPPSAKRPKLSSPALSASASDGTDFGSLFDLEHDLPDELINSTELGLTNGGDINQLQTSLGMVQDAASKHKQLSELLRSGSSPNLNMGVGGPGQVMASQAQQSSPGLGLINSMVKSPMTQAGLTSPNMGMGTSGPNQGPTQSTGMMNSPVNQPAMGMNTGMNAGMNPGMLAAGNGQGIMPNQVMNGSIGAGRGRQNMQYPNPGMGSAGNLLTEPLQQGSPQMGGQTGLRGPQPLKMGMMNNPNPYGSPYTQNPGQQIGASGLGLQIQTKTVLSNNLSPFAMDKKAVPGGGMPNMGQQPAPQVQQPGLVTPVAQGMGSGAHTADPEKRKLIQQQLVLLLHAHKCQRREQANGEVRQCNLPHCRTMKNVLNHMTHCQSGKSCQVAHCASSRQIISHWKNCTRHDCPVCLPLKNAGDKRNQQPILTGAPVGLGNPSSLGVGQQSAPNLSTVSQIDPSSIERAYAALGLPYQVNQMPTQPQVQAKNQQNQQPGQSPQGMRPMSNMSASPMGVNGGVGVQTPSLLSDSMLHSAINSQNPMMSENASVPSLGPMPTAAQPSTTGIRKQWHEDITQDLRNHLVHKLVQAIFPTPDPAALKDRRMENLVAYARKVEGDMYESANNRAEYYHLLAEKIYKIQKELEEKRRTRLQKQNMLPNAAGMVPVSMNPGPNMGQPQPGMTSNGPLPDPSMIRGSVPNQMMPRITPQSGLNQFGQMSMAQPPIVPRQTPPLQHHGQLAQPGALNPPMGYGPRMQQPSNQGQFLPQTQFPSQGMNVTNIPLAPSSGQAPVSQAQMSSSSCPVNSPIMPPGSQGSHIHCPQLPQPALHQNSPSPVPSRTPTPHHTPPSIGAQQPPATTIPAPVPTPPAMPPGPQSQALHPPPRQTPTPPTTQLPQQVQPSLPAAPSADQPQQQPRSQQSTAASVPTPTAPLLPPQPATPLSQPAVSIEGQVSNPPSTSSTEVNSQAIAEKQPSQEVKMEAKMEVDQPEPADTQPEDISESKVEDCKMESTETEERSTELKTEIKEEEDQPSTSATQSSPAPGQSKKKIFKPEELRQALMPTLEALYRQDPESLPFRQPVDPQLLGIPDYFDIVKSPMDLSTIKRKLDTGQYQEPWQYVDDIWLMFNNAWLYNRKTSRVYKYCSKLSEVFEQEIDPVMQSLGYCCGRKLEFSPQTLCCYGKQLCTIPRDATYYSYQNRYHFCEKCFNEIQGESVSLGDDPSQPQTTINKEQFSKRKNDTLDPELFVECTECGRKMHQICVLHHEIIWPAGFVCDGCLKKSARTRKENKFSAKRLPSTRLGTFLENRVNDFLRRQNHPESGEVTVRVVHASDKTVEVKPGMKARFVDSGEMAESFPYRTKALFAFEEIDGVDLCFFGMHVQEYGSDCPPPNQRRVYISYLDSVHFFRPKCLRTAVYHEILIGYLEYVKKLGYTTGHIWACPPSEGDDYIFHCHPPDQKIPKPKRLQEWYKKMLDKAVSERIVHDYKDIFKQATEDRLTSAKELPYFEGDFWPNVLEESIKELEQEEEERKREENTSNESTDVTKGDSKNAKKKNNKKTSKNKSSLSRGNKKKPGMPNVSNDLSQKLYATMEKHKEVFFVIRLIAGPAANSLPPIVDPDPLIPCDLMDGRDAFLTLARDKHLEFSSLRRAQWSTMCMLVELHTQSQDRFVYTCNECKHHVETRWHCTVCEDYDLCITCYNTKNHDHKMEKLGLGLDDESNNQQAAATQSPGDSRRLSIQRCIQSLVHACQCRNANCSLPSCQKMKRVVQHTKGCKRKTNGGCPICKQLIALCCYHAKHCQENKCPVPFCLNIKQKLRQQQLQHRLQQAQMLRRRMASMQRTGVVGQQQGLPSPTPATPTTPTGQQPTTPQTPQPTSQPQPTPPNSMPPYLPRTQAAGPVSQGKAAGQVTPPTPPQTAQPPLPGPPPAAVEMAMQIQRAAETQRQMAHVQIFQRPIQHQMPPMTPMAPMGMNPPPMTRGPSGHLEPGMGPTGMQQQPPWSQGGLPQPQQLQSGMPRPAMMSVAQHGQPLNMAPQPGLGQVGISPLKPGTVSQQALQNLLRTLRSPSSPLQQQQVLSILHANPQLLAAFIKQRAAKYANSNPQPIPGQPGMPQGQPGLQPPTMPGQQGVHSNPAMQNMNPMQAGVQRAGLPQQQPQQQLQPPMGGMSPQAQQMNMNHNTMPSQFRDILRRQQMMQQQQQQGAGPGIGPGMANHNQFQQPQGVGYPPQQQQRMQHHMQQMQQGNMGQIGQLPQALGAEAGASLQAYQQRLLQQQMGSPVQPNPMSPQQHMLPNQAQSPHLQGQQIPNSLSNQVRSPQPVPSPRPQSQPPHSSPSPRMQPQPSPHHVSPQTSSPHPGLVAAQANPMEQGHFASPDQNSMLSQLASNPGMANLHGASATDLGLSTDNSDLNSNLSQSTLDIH

Work on `CCN1C(=O)c2cccc3c(NS(=O)(=O)C4CCCCC4)ccc1c23` yielded a ΔTm [1] of 7.8 °C, an IC50 [2, 23] of 8100 nM and a ΔTm [3] of 3.3 °C. The ΔTm [4] was 0 °C, the IC50 [5] was 210 nM and the Kd [6] was 255 nM. It also gave an IC50 [7, 24] of 2850 nM, a ΔTm [8] of 2.8 °C and a ΔTm [9] of 5.8 °C. For the same compound, the IC50 [10, 25] was 3860 nM, the ΔTm [11] was 2.3 °C and the ΔTm [12] was 4.7 °C. It also gave a ΔTm [13] of -0.6 °C, a ΔTm [14] of 10.1 °C and a ΔTm [15] of 5 °C. For the same compound, the ΔTm [16] was -0.4 °C and the ΔTm [17] was -0.3 °C.
`CCN1C(=O)c2cccc3c(NS(=O)(=O)c4cc(Cl)ccc4OC)ccc1c23` gave a ΔTm [1] of 7.3 °C, an IC50 [2, 23] of 8200 nM and a ΔTm [3] of 0 °C. The ΔTm [4] was 0.6 °C, the IC50 [5] was 470 nM and the Kd [6] was 180 nM. The IC50 [7, 24] was 2840 nM, the ΔTm [8] was 2.4 °C and the ΔTm [9] was 5.9 °C. The IC50 [10, 25] was 3000 nM, the ΔTm [11] was 0 °C and the ΔTm [12] was 1.2 °C. The ΔTm [13] was -0.1 °C, the ΔTm [14] was 8.5 °C and the ΔTm [15] was 5.5 °C. It also gave a ΔTm [16] of -0.9 °C and a ΔTm [17] of 0.1 °C.
For `C[C@H]1O[C@@H](O[C@H]2[C@@H](O)C[C@H](O[C@H]3[C@@H](O)C[C@H](O[C@H]4CC[C@@]5(C)[C@H](CC[C@@H]6[C@@H]5C[C@@H](O)[C@]5(C)[C@@H](C7=CC(=O)OC7)CC[C@]65O)C4)O[C@@H]3C)O[C@@H]2C)C[C@H](O)[C@@H]1O` [DIGOXIN], the recovery at 1 h, 10 µM [18] was 107%, the Papp A→B at 1 h, 10 µM [19] was 1.6 ×10⁻⁶ cm/s and the Papp B→A at 1 h, 10 µM [20] was 17.7 ×10⁻⁶ cm/s. The recovery at 1 h, 10 µM [21] was 111%.
With `CCN1C(=O)c2cccc3c(NS(=O)(=O)c4ccc(F)cc4F)ccc1c23` the ΔTm [1] was 7.8 °C, the ΔTm [3] was 2 °C and the ΔTm [4] was -5.7 °C. It also gave an IC50 [5] of 120 nM, a Kd [6] of 275 nM and an IC50 [7, 24] of 4190 nM. The ΔTm [8] was 3 °C, the ΔTm [9] was 5.5 °C and the ΔTm [11] was 3.6 °C. For the same compound, the ΔTm [12] was 4.5 °C, the ΔTm [13] was -1 °C and the ΔTm [14] was 9.5 °C. It also gave a ΔTm [15] of 6.6 °C, an inhibition of growth at 10 µM [22] of 25% and a ΔTm [16] of 2.9 °C. It also gave a ΔTm [17] of 1.6 °C.
In the case of `CCN1C(=O)c2cccc3c(S(=O)(=O)Nc4ccccc4C(=O)O)ccc1c23`, the ΔTm [1] is reported as 6 °C, the IC50 ([2]; ht-29) is reported as “Not Active” and the ΔTm [3] is reported as 4.8 °C. The ΔTm [4] was 1 °C, the Kd [6] was 392 nM and the IC50 ([7]; mv4-11) was “Not Active”. For the same compound, the ΔTm [8] was -2.6 °C, the ΔTm [9] was 3.2 °C and the IC50 ([10]; hl-60) was “Not Active”. The ΔTm [11] was 1.5 °C, the ΔTm [12] was 6.4 °C and the ΔTm [13] was -0.2 °C. For the same compound, the ΔTm [14] was 7.2 °C, the ΔTm [15] was 4.2 °C and the ΔTm [16] was 0.6 °C. It also gave a ΔTm [17] of 2 °C.
